Source: ChEMBL document CHEMBL5653631, “A Potent and Selective ULK1 Inhibitor Suppresses Autophagy and Sensitizes Cancer Cells to Nutrient Stress” (iScience, 2018)

Key:
[1] = target: Dual specificity tyrosine-phosphorylation-regulated kinase 1B (Homo sapiens) (UniProt Q9Y463); assay: Inhibition of human recombinant DYRK1B at 500 nM related to control ULK1
[2] = target: T1, Activin receptor type-1 (Homo sapiens) (UniProt Q04771); assay: Inhibition of human recombinant ALK2 at 500 nM in presence of ATP by radiometric assay relative to control
T1 sequence (whole entry): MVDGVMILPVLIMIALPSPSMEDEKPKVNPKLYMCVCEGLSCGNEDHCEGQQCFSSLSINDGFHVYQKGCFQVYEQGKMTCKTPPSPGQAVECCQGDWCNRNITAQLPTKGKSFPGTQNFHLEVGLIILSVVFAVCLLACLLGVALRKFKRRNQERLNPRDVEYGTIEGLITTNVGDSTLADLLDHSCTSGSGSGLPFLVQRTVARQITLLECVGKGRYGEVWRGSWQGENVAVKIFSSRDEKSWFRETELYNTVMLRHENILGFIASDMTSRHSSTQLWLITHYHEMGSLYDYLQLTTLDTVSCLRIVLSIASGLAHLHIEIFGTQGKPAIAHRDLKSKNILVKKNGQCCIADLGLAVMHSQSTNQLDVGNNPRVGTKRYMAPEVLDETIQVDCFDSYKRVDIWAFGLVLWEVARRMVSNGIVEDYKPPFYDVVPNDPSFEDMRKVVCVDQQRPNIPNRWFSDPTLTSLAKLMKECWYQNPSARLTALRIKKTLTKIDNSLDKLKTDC
Summary of the method: (§1)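 Panel of 327 recombinant human kinases, each assayed in vitro by radiometric activity assay in duplicate at a single inhibitor concentration per compound, chosen with reference to its ULK1 inhibition. Activity remaining was expressed as percent of vehicle control, and percent inhibition was calculated as 100 minus percent activity remaining.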

[3] = target: Tyrosine-protein kinase Fyn (Homo sapiens) (UniProt P06241); assay: Inhibition of human recombinant FYN at 500 nM related to control ULK1
Sequence of Tyrosine-protein kinase Fyn (Homo sapiens) (P06241 2-537 limits assumed): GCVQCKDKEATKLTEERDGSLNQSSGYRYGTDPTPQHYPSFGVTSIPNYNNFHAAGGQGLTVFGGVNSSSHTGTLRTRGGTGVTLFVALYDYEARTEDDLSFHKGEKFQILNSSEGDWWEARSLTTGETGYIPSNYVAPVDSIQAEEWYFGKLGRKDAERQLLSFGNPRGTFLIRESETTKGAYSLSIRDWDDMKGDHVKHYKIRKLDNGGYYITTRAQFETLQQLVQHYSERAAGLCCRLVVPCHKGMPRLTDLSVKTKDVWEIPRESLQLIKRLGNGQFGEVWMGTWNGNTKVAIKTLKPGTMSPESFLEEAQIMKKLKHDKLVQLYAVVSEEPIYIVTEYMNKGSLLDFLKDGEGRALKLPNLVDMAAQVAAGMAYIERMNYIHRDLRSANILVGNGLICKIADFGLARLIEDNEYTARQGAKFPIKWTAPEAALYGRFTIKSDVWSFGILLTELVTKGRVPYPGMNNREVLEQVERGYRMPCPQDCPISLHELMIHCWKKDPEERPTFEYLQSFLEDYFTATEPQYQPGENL

[4] = target: 5'-AMP-activated protein kinase catalytic subunit alpha-1 (Homo sapiens) (UniProt Q13131); assay: Inhibition of human recombinant AMPKa1 at 500 nM in presence of ATP by radiometric assay relative to control; summary of the method: as §1
Sequence of 5'-AMP-activated protein kinase catalytic subunit alpha-1 (Homo sapiens) (Q13131 whole entry, looked up): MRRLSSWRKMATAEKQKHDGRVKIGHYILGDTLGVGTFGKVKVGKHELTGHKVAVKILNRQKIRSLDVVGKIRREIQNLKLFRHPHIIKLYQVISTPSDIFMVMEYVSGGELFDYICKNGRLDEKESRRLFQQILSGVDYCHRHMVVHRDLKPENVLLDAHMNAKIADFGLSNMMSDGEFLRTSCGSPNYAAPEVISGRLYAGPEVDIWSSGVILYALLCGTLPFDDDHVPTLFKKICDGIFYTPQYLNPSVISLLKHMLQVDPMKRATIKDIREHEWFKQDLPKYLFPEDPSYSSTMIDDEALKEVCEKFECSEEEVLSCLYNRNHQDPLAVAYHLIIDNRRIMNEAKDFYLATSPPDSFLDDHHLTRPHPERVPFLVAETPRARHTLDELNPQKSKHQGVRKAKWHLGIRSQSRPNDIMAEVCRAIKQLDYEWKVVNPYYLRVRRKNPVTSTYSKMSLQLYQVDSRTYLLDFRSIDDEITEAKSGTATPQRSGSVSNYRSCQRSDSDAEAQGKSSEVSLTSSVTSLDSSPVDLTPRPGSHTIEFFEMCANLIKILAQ

[5] = target: T2, cAMP-dependent protein kinase catalytic subunit PRKX (Homo sapiens) (UniProt P51817); assay: Inhibition of human recombinant PRKX at 15 nM related to control ULK1
T2 sequence (whole entry): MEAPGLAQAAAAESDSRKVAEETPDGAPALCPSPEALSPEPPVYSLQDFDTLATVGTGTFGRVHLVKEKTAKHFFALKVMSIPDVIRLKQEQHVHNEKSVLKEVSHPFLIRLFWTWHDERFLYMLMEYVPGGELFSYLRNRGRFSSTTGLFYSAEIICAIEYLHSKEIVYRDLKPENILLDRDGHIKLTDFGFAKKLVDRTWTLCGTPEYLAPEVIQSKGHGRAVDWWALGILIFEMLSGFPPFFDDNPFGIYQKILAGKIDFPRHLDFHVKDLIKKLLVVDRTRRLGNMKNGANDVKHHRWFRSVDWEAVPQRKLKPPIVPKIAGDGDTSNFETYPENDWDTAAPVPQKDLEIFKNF

[6] = target: Tyrosine-protein kinase Fyn (Homo sapiens) (UniProt P06241); assay: Inhibition of human recombinant FYN at 15 nM related to control ULK1
[7] = target: Serine/threonine-protein kinase tousled-like 2 (Homo sapiens) (UniProt Q86UE8); assay: Inhibition of human recombinant TLK2 at 15 nM related to control ULK1
[8] = target: Serine/threonine-protein kinase 10 (Homo sapiens) (UniProt O94804); assay: Inhibition of human recombinant LOK at 15 nM related to control ULK1
Sequence of Serine/threonine-protein kinase 10 (Homo sapiens) (O94804 whole entry, looked up): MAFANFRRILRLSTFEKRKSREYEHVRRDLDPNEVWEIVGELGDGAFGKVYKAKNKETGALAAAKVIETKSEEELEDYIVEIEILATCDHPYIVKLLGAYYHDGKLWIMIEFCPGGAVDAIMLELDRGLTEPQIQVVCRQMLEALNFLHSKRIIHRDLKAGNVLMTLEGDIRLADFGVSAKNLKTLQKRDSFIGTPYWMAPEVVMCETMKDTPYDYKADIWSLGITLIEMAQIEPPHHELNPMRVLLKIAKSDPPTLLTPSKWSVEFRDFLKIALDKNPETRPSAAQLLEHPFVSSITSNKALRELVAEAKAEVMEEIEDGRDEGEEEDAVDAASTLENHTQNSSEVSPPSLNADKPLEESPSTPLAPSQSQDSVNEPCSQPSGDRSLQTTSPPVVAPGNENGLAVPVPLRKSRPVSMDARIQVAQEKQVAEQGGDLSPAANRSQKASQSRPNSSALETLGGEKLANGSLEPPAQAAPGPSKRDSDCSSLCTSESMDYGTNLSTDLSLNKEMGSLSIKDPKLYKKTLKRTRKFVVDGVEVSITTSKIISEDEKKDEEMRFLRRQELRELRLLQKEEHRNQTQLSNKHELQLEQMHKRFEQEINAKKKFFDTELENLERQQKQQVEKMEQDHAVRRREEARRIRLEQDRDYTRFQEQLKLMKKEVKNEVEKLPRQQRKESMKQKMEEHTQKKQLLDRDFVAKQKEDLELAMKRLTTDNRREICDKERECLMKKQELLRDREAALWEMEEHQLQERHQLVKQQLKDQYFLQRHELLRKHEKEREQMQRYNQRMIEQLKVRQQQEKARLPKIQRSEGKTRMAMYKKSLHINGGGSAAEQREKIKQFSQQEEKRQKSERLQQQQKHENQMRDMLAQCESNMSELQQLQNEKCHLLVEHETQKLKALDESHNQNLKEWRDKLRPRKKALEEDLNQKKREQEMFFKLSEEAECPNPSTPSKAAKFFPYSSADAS

[9] = target: Wee1-like protein kinase (Homo sapiens) (UniProt P30291); assay: Inhibition of human recombinant Wee1 at 15 nM in presence of ATP by radiometric assay relative to control
Sequence of Wee1-like protein kinase (Homo sapiens) (P30291 whole entry, looked up): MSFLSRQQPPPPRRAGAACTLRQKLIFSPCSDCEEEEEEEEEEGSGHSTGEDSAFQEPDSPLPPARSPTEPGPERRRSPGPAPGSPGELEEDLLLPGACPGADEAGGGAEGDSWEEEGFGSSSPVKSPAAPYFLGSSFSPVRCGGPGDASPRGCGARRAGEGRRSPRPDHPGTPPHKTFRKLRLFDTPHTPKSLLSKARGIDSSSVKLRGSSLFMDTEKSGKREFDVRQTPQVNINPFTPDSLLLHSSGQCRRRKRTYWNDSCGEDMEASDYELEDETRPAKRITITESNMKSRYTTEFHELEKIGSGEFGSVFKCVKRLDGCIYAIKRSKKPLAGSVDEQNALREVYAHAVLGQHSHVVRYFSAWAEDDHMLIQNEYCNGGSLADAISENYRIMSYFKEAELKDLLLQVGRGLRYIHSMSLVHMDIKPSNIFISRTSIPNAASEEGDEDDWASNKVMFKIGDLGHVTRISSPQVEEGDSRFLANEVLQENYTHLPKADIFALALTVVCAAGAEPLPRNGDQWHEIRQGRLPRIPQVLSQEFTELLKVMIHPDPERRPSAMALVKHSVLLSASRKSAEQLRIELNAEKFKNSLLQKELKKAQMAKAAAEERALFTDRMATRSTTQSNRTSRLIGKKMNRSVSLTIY

[10] = target: Calcium/calmodulin-dependent protein kinase type II subunit delta (Homo sapiens) (UniProt Q13557); assay: Inhibition of human recombinant CaMK2d at 15 nM in presence of ATP by radiometric assay relative to control
Sequence of Calcium/calmodulin-dependent protein kinase type II subunit delta (Homo sapiens) (Q13557 whole entry): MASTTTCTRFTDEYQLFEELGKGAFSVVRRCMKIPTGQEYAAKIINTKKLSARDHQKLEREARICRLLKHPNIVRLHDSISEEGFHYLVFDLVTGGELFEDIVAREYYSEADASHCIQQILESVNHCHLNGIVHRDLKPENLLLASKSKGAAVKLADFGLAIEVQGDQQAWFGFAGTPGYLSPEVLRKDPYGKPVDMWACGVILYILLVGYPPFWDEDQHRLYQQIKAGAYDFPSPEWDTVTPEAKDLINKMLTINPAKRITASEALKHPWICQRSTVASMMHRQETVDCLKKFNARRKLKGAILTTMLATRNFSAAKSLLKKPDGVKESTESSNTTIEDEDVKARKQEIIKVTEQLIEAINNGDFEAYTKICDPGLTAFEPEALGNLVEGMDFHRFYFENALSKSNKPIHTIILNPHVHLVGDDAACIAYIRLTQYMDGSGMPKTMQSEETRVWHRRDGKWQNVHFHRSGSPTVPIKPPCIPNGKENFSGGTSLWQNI

[11] = target: T3, Serine/threonine-protein kinase Nek2 (Homo sapiens) (UniProt P51955); assay: Inhibition of human recombinant NEK2 at 40 nM related to control ULK1
T3 sequence (whole entry): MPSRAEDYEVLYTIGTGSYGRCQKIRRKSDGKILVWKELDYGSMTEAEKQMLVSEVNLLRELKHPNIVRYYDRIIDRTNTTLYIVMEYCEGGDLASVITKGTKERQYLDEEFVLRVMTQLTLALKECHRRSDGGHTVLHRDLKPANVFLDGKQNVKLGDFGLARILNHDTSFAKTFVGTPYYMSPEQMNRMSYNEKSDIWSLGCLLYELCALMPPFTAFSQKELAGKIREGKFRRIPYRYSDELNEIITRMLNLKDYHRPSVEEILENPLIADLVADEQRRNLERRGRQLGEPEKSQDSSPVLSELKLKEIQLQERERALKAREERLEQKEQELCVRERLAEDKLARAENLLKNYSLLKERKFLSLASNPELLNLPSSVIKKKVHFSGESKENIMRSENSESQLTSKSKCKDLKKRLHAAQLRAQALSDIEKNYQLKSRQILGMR

[12] = target: T4, Tribbles homolog 2 (Homo sapiens) (UniProt Q92519); assay: Inhibition of human recombinant Trb2 at 40 nM related to control ULK1
T4 sequence (whole entry): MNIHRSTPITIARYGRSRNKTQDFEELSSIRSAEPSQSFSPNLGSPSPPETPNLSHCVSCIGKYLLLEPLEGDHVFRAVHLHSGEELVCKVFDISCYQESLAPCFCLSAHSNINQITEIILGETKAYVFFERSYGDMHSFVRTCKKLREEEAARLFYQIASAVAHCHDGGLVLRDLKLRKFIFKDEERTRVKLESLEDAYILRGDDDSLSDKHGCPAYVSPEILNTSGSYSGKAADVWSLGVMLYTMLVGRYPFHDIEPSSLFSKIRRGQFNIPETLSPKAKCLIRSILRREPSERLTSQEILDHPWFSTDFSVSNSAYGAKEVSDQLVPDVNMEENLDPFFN

[13] = target: Tyrosine-protein kinase receptor UFO (Homo sapiens) (UniProt P30530); assay: Inhibition of human recombinant AXL at 40 nM related to control ULK1
Sequence of Tyrosine-protein kinase receptor UFO (Homo sapiens) (P30530 whole entry): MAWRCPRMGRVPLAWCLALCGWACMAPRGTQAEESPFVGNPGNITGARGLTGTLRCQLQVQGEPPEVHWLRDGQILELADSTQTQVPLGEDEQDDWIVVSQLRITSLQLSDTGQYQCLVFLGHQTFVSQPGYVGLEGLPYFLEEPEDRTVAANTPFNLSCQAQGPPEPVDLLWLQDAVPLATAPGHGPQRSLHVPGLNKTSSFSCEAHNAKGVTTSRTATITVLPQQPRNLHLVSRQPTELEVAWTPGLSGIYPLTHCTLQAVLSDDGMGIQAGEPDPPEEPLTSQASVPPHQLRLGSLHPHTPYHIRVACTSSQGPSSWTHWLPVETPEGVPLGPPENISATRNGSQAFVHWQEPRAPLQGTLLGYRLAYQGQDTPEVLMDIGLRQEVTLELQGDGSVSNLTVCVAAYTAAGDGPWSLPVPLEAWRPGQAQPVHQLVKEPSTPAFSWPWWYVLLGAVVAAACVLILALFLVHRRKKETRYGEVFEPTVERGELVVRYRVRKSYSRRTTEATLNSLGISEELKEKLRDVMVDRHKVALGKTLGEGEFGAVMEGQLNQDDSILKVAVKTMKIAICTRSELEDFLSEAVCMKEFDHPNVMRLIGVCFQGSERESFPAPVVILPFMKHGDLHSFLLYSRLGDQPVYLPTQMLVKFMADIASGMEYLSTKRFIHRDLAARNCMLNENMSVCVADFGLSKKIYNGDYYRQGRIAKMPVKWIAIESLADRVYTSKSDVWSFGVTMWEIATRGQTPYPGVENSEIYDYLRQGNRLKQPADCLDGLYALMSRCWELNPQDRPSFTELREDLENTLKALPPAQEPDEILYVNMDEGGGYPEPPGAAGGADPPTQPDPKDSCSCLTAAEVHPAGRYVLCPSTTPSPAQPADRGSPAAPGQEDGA
Summary of the method: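 Radiometric activity assays in a panel of 327 human recombinant kinases, each run in duplicate at one inhibitor concentration. Activity remaining is expressed as percent of vehicle control, and percent inhibition is calculated as 100% minus percent activity remaining.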

Sequence of Dual specificity tyrosine-phosphorylation-regulated kinase 1B (Homo sapiens) (Q9Y463 whole entry, looked up): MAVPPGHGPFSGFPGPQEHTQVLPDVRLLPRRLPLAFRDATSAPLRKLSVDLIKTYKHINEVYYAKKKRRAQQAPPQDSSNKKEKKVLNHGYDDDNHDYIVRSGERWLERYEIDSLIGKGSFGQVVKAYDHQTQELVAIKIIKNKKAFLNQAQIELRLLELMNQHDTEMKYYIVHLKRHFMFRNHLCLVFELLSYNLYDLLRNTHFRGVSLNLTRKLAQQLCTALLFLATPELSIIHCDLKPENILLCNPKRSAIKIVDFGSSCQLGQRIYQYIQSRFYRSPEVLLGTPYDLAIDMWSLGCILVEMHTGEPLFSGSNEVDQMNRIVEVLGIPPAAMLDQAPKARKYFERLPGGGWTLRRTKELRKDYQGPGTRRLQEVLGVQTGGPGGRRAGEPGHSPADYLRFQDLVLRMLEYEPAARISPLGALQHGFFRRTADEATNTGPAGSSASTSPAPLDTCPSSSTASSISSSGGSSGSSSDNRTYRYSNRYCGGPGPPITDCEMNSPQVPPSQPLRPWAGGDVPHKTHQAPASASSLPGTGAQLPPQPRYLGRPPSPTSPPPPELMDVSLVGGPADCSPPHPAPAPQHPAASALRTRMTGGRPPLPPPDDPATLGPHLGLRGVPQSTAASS

In the case of `CNC(=O)c1ccccc1Oc1nc(Nc2cc(OC)c(OC)c(OC)c2)ncc1Br`, the fold change (FC) [1] is reported as 0, the inhibition [2] is reported as 46% and the fold change (FC) [3] is reported as 0.26. The inhibition [4] was 51%.
Compound `CC(C)[C@H](NC(=O)c1cc(-c2cnn3cc(-c4ccc(OCCN5CCCCC5)cc4)cnc23)cs1)C(F)(F)F` has a fold change (FC) [5] of 0.18, a fold change (FC) [6] of 0.18 and a fold change (FC) [7] of 0.03. It also gave a fold change (FC) [8] of 0, an inhibition [9] of 15% and an inhibition [10] of 20%.
With `O=C(N[C@@H](C1CC1)C(F)(F)F)c1cc(-c2cnn3cc(-c4ccc(F)cc4)cnc23)cs1` the fold change (FC) [11] was 0, the fold change (FC) [12] was 0.47 and the fold change (FC) [13] was 0.07.
